L major viab – reduces viability of Leishmania major promastigotes; resazurin fluorescence viability; inhibition, % at 10 µM; hit rate 9% among 200,000; in the data active means inhibition above about 50%;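 further: promastigotes grown with compound for 44 hours at 28 °C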
Autophagy mod – alters autophagy in cells. hit rate 0.98% among 190,000. calls only at 10 µM (by protocol). MEF GFP-LC3 puncta imaging; test concentration mostly 10 µM;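 active means percentage of spot-positive cells more than 3 SD above its plate mean, without a fluorescence outlier flag or 80% toxicity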;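 further: spot-positive cell cutoff set from DMSO-treated cells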
Dynein transport – dynein cargo transport inhibition; 3617.4 mouse cells, GR-EGFP nuclear translocation imaging; test concentration mostly 20 µM; stimulated with dexamethasone, 1 µM; hits give low values; z-score, hits read low; hit rate 0.47% among 220,000; AID 1381;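 active means plate z-score of nuclear minus cytoplasmic receptor signal below a set negative limit, without overly bright fluorescence or cell loss, cut at about -3.5 in these data, passing the limit was not always enough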;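 further: z-score of nuclear minus cytoplasmic ring GR-EGFP intensity difference per well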
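Also added – dexamethasone, 1.0 µM final · Buffer or medium – tet-free, stripped-serum medium · Schedule – induction 48 h, compound 1 h, agonist 30 min · Detection – formaldehyde fixation, Hoechst nuclear stain, 10x automated fluorescence imaging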
b-catenin transl – alters nuclear translocation of beta-catenin in HeLa cells. immunofluorescence imaging. nuclear translocation activity, % at 5 µM. hit rate 0.3% among 190,000. AID 1665;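 active means nuclear translocation activity above 50% at 5 µM, with a well cell count of 50 or more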;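 further: per-cell ratio of nuclear to cytoplasmic median beta-catenin stain intensity; plate controls were DMSO negative control for no effect and GSK-3 inhibitor IX positive control for full effect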
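System: Human HeLa cells, endogenous beta-catenin | Compound dosing: 5 µM primary, 0.02–20 µM confirmation | Timing: 24 h compound exposure at 37°C, 5% CO2 | Measured by: Fluorescence imaging of beta-catenin antibody stain plus DAPI | Read-out basis: % activation of per-cell nuclear versus cytoplasmic median beta-catenin signal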
CHOP inhibitor – inhibitors of CHOP induction in ER stress response | CHO-K1 CHOP-promoter luciferase, tunicamycin-induced, 15-18 h | inhibition, % at 10 µM | hit rate 3.8% among 220,000;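 active means compounds that reduced the stress-induced luciferase reporter signal by more than about 70% of percent inhibition, limit read from the data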;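 further: 0% = tunicamycin plus vehicle and 100% = wells without tunicamycin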
MT stabilizer – stabilizes microtubules in HeLa cells | HeLa tubulin immunostaining HCS, 24 h; share of cells brighter than vehicle mean+2SD | % tubulin-high responders, % at 10 µM | hit rate 0.83% among 200,000 | AID 2205;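 active means plate Z-score above 3 for both tubulin-high and condensed-nucleus cell shares, with cell loss under 80%, at 10 µM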;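 further: anti alpha tubulin signal scored within the nucleus-defined area of each cell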
* marks the source's active call; other numbers are inactive results; i = inactive; . = no result given; + = active, no number. Shown are actives, neighbours in structure and some others; about 12% of the full set was active somewhere.

SMILES | L major viab | Autophagy mod | Dynein transport | b-catenin transl | CHOP inhibitor | MT stabilizer
CCOc1cc(/C=N/NC(=O)c2cc(C)[nH]n2)ccc1OC(=O)c1ccc([N+](=O)[O-])cc1 | -3 | i | 0.044 | 1 | 79* | 3
CCCc1cc2c(cc1NC(=O)c1ccc(Br)cc1)OCO2 | -2 | i | -0.24 | -3 | 83* | 3
O=[N+]([O-])c1ccc(N2CCN(S(=O)(=O)c3ccccc3[N+](=O)[O-])CC2)cc1NCc1cccnc1 | 68* | i | 0.18 | -2 | 24 | 4
CC(=O)Cn1c(C(F)(F)F)nc2ccccc21 | 0 | i | -0.77 | -3 | 20 | 2
CCOP(=O)(OCC)c1nc(-c2ccc(Cl)cc2)oc1NCc1ccccc1 | 30 | i | -0.45 | 0 | 92* | 3
Cc1ccc(NC2=C(CC(=O)O)C(c3ccccc3)N(c3ccc(C)cc3)C2=O)cc1 (stereo not given) | 28 | i | -1.4 | 2 | 31 | 12*
O=C(c1ccc(S(=O)(=O)Nc2ccc(F)cc2)cc1)N1CCN(C(=O)c2ccco2)CC1 | -5 | i | 0.059 | -2 | 13 | 1
O=C(COC(=O)c1ccc([N+](=O)[O-])o1)Nc1cccc(S(=O)(=O)N2CCCCC2)c1 | -9 | i | -1.3 | -2 | 5 | 4
ClCC1=Nc2cccc3cccc(c23)N1 | . | . | 0.45 | 0 | -27 | .
CN1CC=C2C(C#N)=C(N)C(C#N)(C#N)[C@H](c3ccoc3)[C@H]2C1 | 8 | + | 8.1 | . | -26 | 2
CN=C1NN=C(c2cc(C)n(-c3c(C)n(C)n(-c4ccccc4)c3=O)c2C)CS1 | 36 | i | -0.45 | . | 33 | 3
Oc1ccc(-c2cn3cc(C(F)(F)F)ccc3n2)cc1 | 51* | i | 0.088 | -1 | 6 | 6
O=C(Nc1nc2c(F)cc(F)cc2s1)C1CC(=O)N(Cc2ccco2)C1 (stereo not given) | . | . | -0.98 | -3 | 5 | .
CCOC(=O)N1CCN(CC(O)COCc2ccc(OC)c(OC)c2)CC1 (stereo not given) | 3 | i | 0.73 | . | 34 | 2
COc1ccc2c(c1)S/C(=C\C(=O)c1ccncc1)N2C | 97* | i | 0.17 | -2 | 13 | 2
COc1ccc(N=C2SC(CC(=O)Nc3ccccc3)C(=O)N2CC2CCCO2)cc1 (stereo not given) | 63* | i | 2.8 | -2 | 25 | 9
COc1ccccc1/C=N/n1c(N)c(S(=O)(=O)c2cccs2)c2nc3ccccc3nc21 | 24 | i | -1 | 7 | -22 | 1
O=C(CCCN=C1NS(=O)(=O)c2ccccc21)OCc1cc([N+](=O)[O-])cc2c1OCOC2 | 0 | + | 0.047 | -2 | 6 | 5
O=C(OCCN1C(=O)c2cccc3c(N4CCOCC4)ccc(c23)C1=O)c1ccc(Cl)cc1 | 2 | i | 0.013 | 13 | 0 | 12
CCCCN(CCCC)C(=O)c1ccccc1NC(=O)CN1C(=O)c2ccccc2C1=O | -7 | i | -0.02 | -6 | 40 | 2
COc1ccc(C(=O)N2CCCC(c3nc(-c4ccc(OC)c(OC)c4)no3)C2)c(OC)c1 (stereo not given) | 87* | i | -0.31 | -3 | 17 | 5
O=S(=O)(c1ccc(-c2csc(Nc3ccc(Br)cc3)n2)cc1)N1CCCC1 | -3 | i | -1.5 | 0 | 40 | 6
O=C(N/N=C/c1c[nH]c2ccccc12)c1cc(-c2cccc3ccccc23)n[nH]1 | 15 | i | 1.4 | 42 | 12 | 27*
CCOC(=O)c1sc(NC(=O)c2ccncc2)c(C#N)c1C | -9 | i | -0.69 | 0 | 19 | 6
O=C(c1cccs1)C1CCCN(Cc2nc(Cc3ccccc3F)no2)C1 (stereo not given) | 78* | i | 0.66 | 2 | 24 | 2
SMILES | L major viab | Autophagy mod | Dynein transport | b-catenin transl | CHOP inhibitor | MT stabilizer
Cc1cc(C)nc(S/C=C/C(=O)c2ccc(F)cc2)n1 | . | . | -0.92 | 1 | -22 | .
Cn1c2ccccc2c2c(C(=O)NCc3ccco3)cn(C3CCCCC3)c(=O)c21 | 8 | i | 1.2 | . | -21 | 4
CCCC(O)(CCC)C(=O)NN(C(=O)CCl)c1ccccc1 | 52* | i | -1.7 | 0 | -27 | 4
OC1CCN(c2c3c(nc4cc(-c5cccc(F)c5)nn24)CCCC3)CC1 | 13 | i | 1.4 | 7 | -10 | 3
Oc1ccc(CNC2CCCCC2)cc1 | 90* | i | 1.4 | 1 | -24 | 6
COc1cc(C2C(C#N)=C(C)NC3=C2C(=O)c2ccccc23)cc(OC)c1OC (stereo not given) | 15 | i | -1.1 | 5 | . | 16*
Cc1onc(-c2ccccc2)c1C(=O)N/N=C/c1cc2c(cc1Br)OCO2 | 100* | i | -0.28 | . | 26 | 4
CC(C)(C)n1nnnc1C(c1cccnc1)N(Cc1ccccc1)Cc1ccco1 (stereo not given) | 85* | i | 0.018 | -4 | 44 | 4
CCOC(=O)c1sc(NC(=O)c2cc(-c3ccccc3C)nc3ccccc23)c(C#N)c1C | 1 | i | -0.53 | 6 | 72* | 4
COC(=O)C1=C(C)N(c2ccc(Cl)cc2)/C(=C/c2cccs2)C1=O | 36 | i | 0.21 | 2 | -17 | 1
Cc1cccc(C)c1NC(=S)NCCSc1ccc(Cl)cc1 | 37 | i | 3.8 | -1 | -22 | 3
COc1ccccc1C(=O)NCCC(=O)N1CC(=O)Nc2ccccc21 | 1 | i | -0.72 | . | 4 | 5
CC(=O)Cc1nsc(NC(=O)c2ccc(-c3cccc(Cl)c3)o2)n1 | -3 | i | -0.068 | -1 | 5 | 14*
CCN(CC)C(=O)COc1ccc(/C=C(\C#N)S(=O)(=O)c2ccccc2)cc1OC | -7 | i | -0.35 | -2 | 25 | 2
CC1CN(CCOc2ccc(Cl)cc2Cl)CC(C)O1 (stereo not given) | 40 | i | -0.55 | -5 | 25 | 5
O=C(Nc1nnc(-c2ccc(Cl)s2)o1)C1CC1 | 61* | i | -0.72 | -2 | 34 | 5
CCOC(=O)C(C)n1ncn2cccc2c1=O (stereo not given) | 5 | i | 0.43 | -1 | -6 | 8
Cc1cc(C)nc(NC(=O)c2cc([N+](=O)[O-])cc([N+](=O)[O-])c2)n1 | 59* | i | -0.48 | -1 | -12 | 7
Cc1onc(-c2ccccc2Cl)c1C(=O)Nc1ccc(N2CCOCC2)cc1 | 1 | i | 5 | 1 | -11 | 2
Cc1cc(NNC(=O)c2cccc(C(F)(F)F)c2)nc2c1c(C)nn2C | . | . | -0.24 | 0 | 48 | .
CN1CCN(CC(O)COc2ccc(C34CC5CC(CC(C5)C3)C4)cc2)CC1 (stereo not given) | 100* | i | 2.7 | 21 | 34 | 9

Source: PubChem BioAssay
